This note sets out measurements from the EternaBench riboswitch data.

A word on the apparent Kd: it is the concentration giving half-maximal binding under the conditions of the assay.

This data set relates to MS2 coat protein. Put plainly: apparent Kd, MS2 coat protein; higher = weaker binding; RNA-MaP array; FMN 200 µM where present. In outline: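 Designs were transcribed by stalled E. coli RNA polymerase on Illumina sequencing-chip clusters. They were titrated with SNAP-549-labelled MS2 coat protein from 0.7 or 1.5 nM, doubling to 3 µM, in 100 mM Tris-HCl pH 7.5, 80 mM KCl, 4 mM MgCl2, BSA, DTT, yeast tRNA and Tween-20, without and then with constant ligand. The apparent Kd is the median of filtered per-cluster fits after normalisation of green signal to red-channel RNA signal and control-cluster median Fmax.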

The mark [1] stands for this setting: designed as: OFF switch for flavin mononucleotide, no ligand.
[2] abbreviates: ligand present: flavin mononucleotide, designed as: OFF switch for flavin mononucleotide.
Where [3] appears, read: designed as: ON switch for flavin mononucleotide, no ligand.
The mark [4] stands for this setting: ligand present: flavin mononucleotide, designed as: ON switch for flavin mononucleotide.

For the sequence “CCACGGUAUGUAGGAUAUGCAUAGCAUUGCUAAAAAGAAGGACAUGAGGAUCACCCAUGUAUGUAUUCCAUACUAAUCCCGUGC”, the “apparent Kd” value under setting [1] is 8.98 nM and the “apparent Kd” value under setting [2] is 8.06 nM.

Consider “GGCAUACAUGAGGAUCACCCAUGUAACCUGCACUAAGGAUAUGGCGUGGCCCAUGGCUACCCAGAAGGUAGAUAAA”, for which the “apparent Kd” value is, setting by setting: under setting [3], 136 nM; under setting [4], 195 nM.

Regarding “UGGCUACAUGAGGAUCACCCAUGUCAGGAUAUGCCGUUGGAUUGACAUCGUCGUUCGGGUAGAAGGGACUGCGU”, the “apparent Kd” value was 47.6 nM under setting [1] and 53.1 nM under setting [2].

For “AAAUAGCGAGGAUAUACAUGAGGAUCACCCAUGUGGACUGAUGUCGCGUGAUUCAGUGGUAGAAGGUGCUCAAA”, the “apparent Kd” value reads like this: under setting [1], 45.4 nM; under setting [2], 76.3 nM.

As for “CUAGAAAGGACAGGAUAUCGGGAUCGAACACCCGACAUGAGGAUCACCCAUGUCGCAAAUGAUAGCGAGAAGGGUCGGACACAA”, the “apparent Kd” value was 57 nM under setting [3] and 18.6 nM under setting [4].

For “AGUACUCCAGAAGGAUAUGCAUCGGUGGAUGUCCUUAGGCGGACGGUCACAUGAGGAUCACCCAUGUAGAAGGUCUGGGAGCCG”, the “apparent Kd” value is, setting by setting: under setting [1], 39.8 nM; under setting [2], 238 nM.

As to “AGUCGGAGCAGAGGAUAUUACAUGAGGAUCACCCAUGUAAUAAAUGGAAGCUGGAAACAGCAAUGUAAGAAGGCUGCUCCGACA”, the “apparent Kd” value is, setting by setting: under setting [1], 16.4 nM; under setting [2], 47.9 nM.

For “UCAAAGCCAUUUUGGCGAGUCACAUGAGGAUCACCCAUGUAACAGGAUAUCGAUUGGCUUCCCGGCGAGAAGGGUUACUAGGGA”, the “apparent Kd” value is, setting by setting: under setting [1], 10.8 nM; under setting [2], 15.5 nM.

Turning to “CAGCGAAAGUAGAAGGCAGUACUGAUACAGUACUGAGGAUAUACAUGAGGAUCACCCAUGUACAAAAGCUGGAAAUAAAUAAAA”, the “apparent Kd” value runs as follows: under setting [1], 6.56 nM; under setting [2], 6.81 nM.

As for “UGAUCGAGAGAUCUUAGAUUCUGGUAGGAUAUACAAAAGUUGCGCUUUACAUGAGGAUCACCCAUGUAGAAGGACUAGAGUCUA”, the “apparent Kd” value under setting [1] turned out to be 7.45 nM and the “apparent Kd” value under setting [2] was found to be 8.66 nM.

Take “ACUGCAUAGGCAGGAUAUGCAAAAGCAGAUGCAAAGCAUUUGAAUAACACAUGAGGAUCACCCAUGUAGAAGGGCCUGUGCAGU”: the “apparent Kd” value stood at 20.1 nM under setting [1] and 20.2 nM under setting [2].

For the sequence “AGGGUGGGCUCAGGAUAUCAGGGAGAGAUGUGGACAUGAGGAUCACCCAUGUACCAGUGUUGUCAUGAGAAGGGAGAUACUGUA”, the “apparent Kd” value reads like this: under setting [3], 52.7 nM; under setting [4], 28 nM.

On to “GUUAUGUUAGGAUAUGCUUAUGGUGGAUAAUCAGAUAUGAUGCAGAAGGGACAUGAGGAUCACCCAUGUACUGU”, for which the “apparent Kd” value runs as follows: under setting [1], 21 nM; under setting [2], 23.8 nM.

Regarding “AAAACAUGAGGAUCACCCAUGUUUAGAUCGGUCGAUAGAAGUGAGGAUAUACGAAGUUAAGGCUGGUAGAAGGCACUGGGUACA”, the “apparent Kd” value is, setting by setting: under setting [3], 39.8 nM; under setting [4], 33.3 nM.

In the case of “GUCAGCUCGUGAGGAUAUACAUGUGCUGGAAACAGCACUAAAGAUUUCACAUGAGGAUCACCCAUGUAGAAGGCACGAGCUGAU”, the “apparent Kd” value under setting [1] was found to be 16.1 nM and the “apparent Kd” value under setting [2] was found to be 38 nM.

“CAGAUUUGCUAGAAGGGUGACAUGAGGAUCACCCAUGUGCGGGCAGUCCUAUCUUCAUGCCCGCCACAGGAUAUAGCAAUUCUC”: the “apparent Kd” value was 24.1 nM under setting [3] and 49 nM under setting [4].

Regarding “GCCUGAUCCACUUUAGGCCCAGACAGAAGGGCACACGGUCUAAGUCACAUGAGGAUCACCCAUGUGCAGGAUAUGUCUCGACUC”, the “apparent Kd” value is, setting by setting: under setting [1], 8.88 nM; under setting [2], 26.2 nM.

As for “CGCUACGUUUCGUAGCAGUGUCAUCGAGAAGGCCCUGACAUGAGGAUCACCCAUGUAAAAGUUCAGGAGGAUAUCGAUGAUACA”, the “apparent Kd” value by setting is: under setting [3], 4.83 nM; under setting [4], 4.95 nM.

Take “CAGCGAUAGCUGAACAAUCUAUCUGAGGAUAUUCAUAUAAAACAUGAGGAUCACCCAUGUAAUUGGGAGAAGGCAGAUAGAUUG”: the “apparent Kd” value reads like this: under setting [3], 22.4 nM; under setting [4], 6.11 nM.

Regarding “GCAUGUUGGUAGGAUAUGCAGCGAAAACCGCGAGUAGAAGGAUUGACAUGAGGAUCACCCAUGUGAACCUAAGG”, the “apparent Kd” value under setting [1] came out at 27.1 nM and the “apparent Kd” value under setting [2] came to 59.2 nM.

With “GGAGAUACAUGAGGAUCACCCAUGUAGGAUAUCUAGUAUAUAUAUGGCGAAAGCCAUAUAUAUAUAGAGAAGGGCGUACACACC”, the “apparent Kd” value amounted to 9 nM under setting [1] and 7.91 nM under setting [2].

“UUGGACGUCGUAGGACAUGUAGGAUAUUCCUACAUGAGGAUCACCCAUGUUGACAUGGAAGAAGGACAGAAGGACGAUGUCCAU”: the “apparent Kd” value under setting [3] is 723 nM and the “apparent Kd” value under setting [4] is 46.9 nM.

Consider “AUAGGUUAAGGAGGAUAUAGAGGGAGAAGUAAACAUGAGGAUCACCCAUGUAUUUAAUUAGUUUACUAGAAGGCUUAUGAUUGU”, for which the “apparent Kd” value under setting [3] turned out to be 39.2 nM and the “apparent Kd” value under setting [4] was 43.7 nM.

Regarding “CCAUCGUGUGUGAGGAUAUGCUGGUCCUUGGAUCAGCAGAAGGCACAUGAGGAUCACCCAUGUGAAUACGGUGG”, the “apparent Kd” value came out at 18.6 nM under setting [1] and 29 nM under setting [2].
